Tests used:
Mustela putorius furo [1] = experiment: Minimum intravenous effective dose required to inhibit jejunal motility in ferrets; type: functional
Outline: (§1)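 Anesthetized male ferrets (800–1200 g), fasted 24 h before surgery, dosed iv. Spontaneous jejunal motility recorded manometrically via catheters inserted into jejunum. Value is minimum effective (threshold) dose inhibiting motility; each animal its own control; number of determinations recorded, SEM given when replicates differed.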

Mustela putorius furo [2] = experiment: Intravenous effective dose required to produce a 1 mV increase in transmural potential difference in ferrets (GI side effect); type: functional
Outline: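 Anesthetized male ferrets (800–1200 g), fasted 24 h before surgery, dosed iv. Transmural potential difference across jejunal wall measured with calomel half-cells and salt bridges (one in luminal fluid, other via wick electrode in serosal fluid) to an electrometer. Value is dose giving >1 mV rise in potential difference; each animal its own control.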

Mus musculus = experiment: Analgesic activity measured using mouse writhing antinociceptive assay after subcutaneous administration; type: functional; details: sc
Outline: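 Male Cr1:CF1 mice, groups of 5–10, given vehicle or compound sc; 25 min later 0.5% acetic acid ip. Writhes per mouse counted in individual chambers 5–10 min after acid (30–35 min post-dose), expressed as mean writhes over 5 min. ED50 from linear regression.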

[3] = molecular target: Muscarinic acetylcholine receptor; experiment: Binding affinity against Muscarinic acetylcholine receptors using [3H]oxotremorine-M as radioligand in rat cortex
Outline: (§2)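 Rat cortex radioligand displacement with [³H]oxotremorine-M, which labels the agonist conformational state of muscarinic receptors without subtype selectivity. Affinity is reported as Ki (nM) ± SEM.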

[4] = Mean plasma concentration measured 1 h following an oral dose of 30 mg/kg; type: ADME, organism-based; set-up: dose 30 mg/kg, route oral
Outline: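 Rats dosed orally at 30 mg/kg; parent compound plasma concentration measured 1 h after dosing, reported as mean.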

Mustela putorius furo [5] = experiment: Minimum intravenous effective dose required to inhibit spontaneous motility in ferrets; type: functional; outline: as §1
[6] = molecular target: Muscarinic acetylcholine receptor; experiment: Binding affinity against Muscarinic acetylcholine receptor using [3H]oxotremorine-M as radioligand in rat cortex; outline: as §2

| Structure (SMILES) | Dose (Mustela putorius furo [1]) | ED (1mV) (Mustela putorius furo [2]) | ED50 (Mus musculus) | Ki [3] | concentration at 1 h [4] | ED50 (Mustela putorius furo [5]) | Ki [6] |
| --- | --- | --- | --- | --- | --- | --- | --- |
| CC(C)CCCSc1nsnc1C1CN2CCCC1C2 (racemic) | 0.03 mg/kg | 0.003 mg/kg | 0.95 mg/kg | 910 pM |  |  |  |
| CCCCCCSc1nccnc1C1CN2CCC1CC2 (configuration not stated) | >0.03 mg/kg | >0.03 mg/kg | 2.3 mg/kg | 4000 pM |  |  |  |
| FC(F)(F)CCCCSc1nsnc1[C@@H]1CN2CCC[C@@H]1C2 | 0.001 mg/kg | 0.01 mg/kg | 0.07 mg/kg | 240 pM |  |  |  |
| FC(F)(F)CCCSc1nsnc1[C@H]1CN2CCC[C@H]1C2 |  | 0.015 mg/kg | 0.1 mg/kg | 420 pM | 805 ng/mL | 0.00017 mg/kg |  |
| CCCCCCSc1nsnc1C1=CCCN(CC)C1 | >0.03 mg/kg | >0.03 mg/kg | > 10 mg/kg | 18000 pM |  |  |  |
| CCCCSc1nsnc1C1CN2CCCC1C2 (racemic) | 0.001 mg/kg | 0.001 mg/kg | 0.03 mg/kg | 360 pM |  |  |  |
| FC(F)(F)CCCSc1nsnc1[C@@H]1CN2CCC[C@@H]1C2 |  | 0.002 mg/kg | 0.35 mg/kg | 330 pM |  | 0.017 mg/kg |  |
| CN1CCC=C(c2nsnc2SCCCc2cccs2)C1 | 0.03 mg/kg | 0.03 mg/kg | > 10 mg/kg | 10000 pM |  |  |  |
| CCCCSc1nsnc1[C@@H]1CN2CCC[C@@H]1C2 | 0.001 mg/kg | 0.001 mg/kg | 0.19 mg/kg | 450 pM | 21 ng/mL |  |  |
| CCCCSc1nsnc1C1=CCCNC1 | 0.03 mg/kg | 0.03 mg/kg | 0.14 mg/kg | 3500 pM |  |  |  |
| C=CCCCCOc1nsnc1C1=CCCN(C)C1 | 0.03 mg/kg | 0.003 mg/kg | 0.9 mg/kg | 3000 pM |  |  |  |
| CN1[C@@H]2CC[C@H]1C[C@@H](OC(=O)C(CO)c1ccccc1)C2 (some centres not stated) [ATROPINE] |  | >0.03 mg/kg | > 30 mg/kg |  |  | 0.00073 mg/kg |  |
| CCCCSc1nccnc1C1CN2CCC1CC2 (configuration not stated) | 0.003 mg/kg | 0.03 mg/kg | 3.2 mg/kg | 500 pM |  |  |  |
| FC(F)(F)CCSc1nsnc1[C@@H]1CN2CCC[C@@H]1C2 | 0.003 mg/kg | 0.01 mg/kg | 0.1 mg/kg | 440 pM |  |  |  |
| CN1CCC=C(c2nsnc2SCCCc2ccccc2)C1 | 0.01 mg/kg | 0.03 mg/kg | > 10 mg/kg | 1000 pM |  |  |  |
| CCCCOc1nsnc1C1=CCCN(C)C1 | 0.003 mg/kg | 0.007 mg/kg | 0.41 mg/kg | 1400 pM |  |  |  |
| CCCCSc1nsnc1C1CN2CCC1CC2 (configuration not stated) [VEDACLIDINE] | 0.003 mg/kg | 0.01 mg/kg | 0.19 mg/kg | 400 pM |  |  |  |
| CN1CC[C@]23c4c5ccc(O)c4O[C@H]2[C@@H](O)C=C[C@H]3[C@H]1C5 [MORPHINE] |  |  | 0.3 mg/kg |  |  |  |  |
| FC(F)(F)CCCSc1nsnc1[C@@H]1CN2CCC[C@H]1C2 |  | >0.03 mg/kg | > 10 mg/kg | 25000 pM |  | 0.0047 mg/kg |  |
| FC(F)(F)CCCSc1nsnc1C1CN2CCCC1C2 (racemic) | 0.001 mg/kg | 0.03 mg/kg | 0.1 mg/kg |  |  |  | 400 pM |
| FC(F)(F)CCCSc1nsnc1[C@H]1CN2CCC[C@@H]1C2 |  | >0.03 mg/kg | 1.8 mg/kg | 9600 pM |  | 0.0053 mg/kg |  |
